Assay outcomes deposited in PubChem by Columbia University Molecular Screening Center.
Insulin prom act – TRM-6 insulin promoter activation | TRM-6 cells, insulin promoter eGFP reporter, imaging; plate-scaled: unstimulated 0, stimulated control 100 | activation, % at 2 µM | AID 1296 | hit rate 0.81% among 130,000;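 active means activation at 2 µM above a set limit, confirmed on inspection of the cell images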;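 further: share of cells whose green reporter signal exceeds an intensity cutoff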
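Material: Human fetal islet-derived TRM-6 cells with tamoxifen-inducible insulin promoter–eGFP reporter | Medium: Low-glucose (5.5 mM) medium with tamoxifen | Probe or stimulus: Tamoxifen inducer, 0.75 µM, in seeding medium | Schedule: Tamoxifen pre-incubation 15 h overnight, then compound exposure 48 h at 37 °C | Detection: High-content imaging of fixed cells with Hoechst nuclear stain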
Numbers stand for hits; 0 = inactive. Only a selection was taken, and hits are over-represented in it overall.

SMILES | Insulin prom act
NS(=O)(=O)c1ccc(CCNC(=O)C2CCN(S(=O)(=O)c3cnc[nH]3)CC2)cc1 | 0
O=C(Cn1c(=O)oc2ccccc21)c1ccccc1 | 0
O=c1c2ccsc2ncn1Cc1ccccc1F | 0
CCOC(=O)c1nc(-c2ccc(OC)c(OC)c2)cnc1C#N | 0
CN(C)S(=O)(=O)c1cc(NC(=O)COC(=O)CCSc2ccc(Cl)cc2)ccc1Cl | 0
CN(Cc1ccccc1)S(=O)(=O)c1cccc2cccnc12 | 0
Cc1cccc(C(=O)NN2S(=O)(=O)c3ccccc3S2(=O)=O)c1 | 0
FC(F)(F)c1nnc(-c2ccccc2)nc1N1CCOCC1 | 0
CCOc1ccc(N=C(/C(C(=O)C(=O)N2CCOCC2)=C(\O)c2ccccc2)c2ccccc2)cc1 | 0
CC1CCN(S(=O)C23CC4CC(CC(C4)C2)C3)CC1 (stereo unspecified) | 0
COC(=O)c1ccc(C(NC(=O)OCc2ccccc2)/C(F)=C/[C@@H](C)C(=O)NCc2ccc(OC)c(OC)c2)cc1 (stereo partly specified) | 0
CCC(=O)Nc1nc(C)nc(C)c1C(C)=O | 0
CC1CCCC(C)N1C(=O)C1CCCCC1 (stereo unspecified) | 0
COc1cc(C(C)=O)ccc1COc1ccc(C(=O)OC(C)C(=O)NC(N)=O)cc1OC (stereo unspecified) | 0
CC(=O)C1=C(c2ccccc2)OC(N)=C(C#N)C1c1ccc(O)cc1 (stereo unspecified) | 0
O=C1NCCN1Cc1cccc(Cl)c1 | 0
CC(C)OC(=O)CSc1nc(Cc2ccccc2)nc2ccccc12 | 0
N#Cc1c2c(nc(N)c1-c1ccccc1)CCCCC2 | 0
CN1c2ccccc2N(C)C1c1ccc2c(c1)OCO2 | 0
CCN(CC)CCn1c2ccccc2c2cnc(N)c(C#N)c21 | 0
COc1ccc(-c2nsc(SCC(=O)Nc3cc(C)on3)n2)cc1 | 0
CCOC(=O)COn1c(=O)c(=O)n(O)c2ccccc21 | 0
CCOC(=O)C(NC(=O)c1ccccc1)(OCc1ccc(F)cc1)C(F)(F)F (stereo unspecified) | 0
O=[N+]([O-])c1c(C(Cl)Cl)nn(-c2ccc(Cl)cc2)c1N1CCCCC1 | 0
O=C(Nc1ccncc1)c1cccs1 | 0
SMILES | Insulin prom act
CC(C)CNC(=O)c1ccc(NC(=O)c2cccs2)cc1 | 0
O=C(NC(NC(=S)Nc1ccc(Cl)cc1Cl)C(Cl)(Cl)Cl)c1cccc([N+](=O)[O-])c1 (stereo unspecified) | 0
CC1SCC(=O)N(CC(=O)Nc2ccc3c(c2)OCCO3)C1=O (stereo unspecified) | 0
COc1ccc(C(NC(=O)C(C)(C)C)NC(=O)C(C)(C)C)cc1 | 95.0
CN1/C(=C\C=C2/C(=O)Oc3ccccc3C2=O)C(C)(C)c2ccccc21 | 223
COc1ccc(C2=NO[C@@H]3[C@@H]4C[C@@H]([C@H]5C(=O)N(C)C(=O)[C@@H]45)[C@H]23)cc1 | 0
CCC(/C=N/NC(=O)CCCCC(=O)N/N=C/C(CC)CC)CC | 0
CC(C)Oc1ccc(NC(=O)c2ccncc2)cc1 | 0
N#C/C(=C\c1cc([N+](=O)[O-])c(N2CCOCC2)cc1N1CCOCC1)c1nc2ccccc2[nH]1 | 0
Cc1nc(N(C)Cc2ccccc2)c2nnn(Cc3ccccc3)c2n1 | 0
CCN(CC(=O)NC(=O)NC1CCCCC1)Cc1nc2ccccc2c(=O)[nH]1 | 0
Cc1cccc2cc(CN(Cc3ccco3)C(=O)c3cccs3)c(=O)[nH]c12 | 0
C=CCN1C(=O)/C(=C/c2ccc(N(C)C)cc2)S/C1=N\c1nnc(CC)s1 | 163
CCc1nnc(NC(=O)CSc2ccc(-c3ccccc3OC)nn2)s1 | 0
Cc1ccc(C(=O)NCc2ccco2)cc1S(=O)(=O)N1CCOCC1 | 0
c1cc2c3c(cccc3c1)C(N1CCN(C3=Nc4cccc5cccc3c45)CC1)=N2 | 0
CC(C)(C)NC(=O)/C=C/c1ccc(C(F)(F)F)cc1 | 322.2
CCC(C)(C)NC(=O)C(c1ccc(OC)cc1)N(Cc1cccs1)C(=O)CCC(=O)Nc1cc(C)on1 (stereo unspecified) | 600.0
CC(=O)OCC1OC(OC(C)=O)C(NC(=O)c2cccnc2)C(OC(C)=O)C1OC(C)=O (stereo unspecified) | 0
S=C1NCCc2ccccc2C1c1ccccc1Cl (stereo unspecified) | 469
CC(=O)c1ccc(NC(=O)c2cccs2)cc1 | 0
O=C(CCCn1c(=S)[nH]c2cc3c(cc2c1=O)OCO3)NC1CC1 | 0
COc1ccccc1N1CCN(C(=O)C2CCN(S(=O)(=O)c3ccc(C)cc3)CC2)CC1 | 0
CC12CN3CC(C)(CN(C1)C3c1ccc3c(c1)OCO3)C2=O (stereo unspecified) | 437.5
Cc1ccc(NC(=O)CSCC#N)cc1 | 82.8
CCN(CC)CCOC(=O)c1ccc(NC(=O)c2cn(-c3ccccc3)nc2-c2cccs2)cc1 | 0
COc1ccccc1CNC(=O)C(CCSC)NS(=O)(=O)c1ccc2c(c1)oc(=O)n2C (stereo unspecified) | 164
Cc1cc(=O)oc2cc(Oc3ccc([N+](=O)[O-])cc3[N+](=O)[O-])ccc12 | 0
